≈ marks a conversion by molar mass, not a printed value.
Legend:
Type in all cases: functional
Staphylococcus aureus [1] = test: Antibacterial activity against methicillin-susceptible Staphylococcus aureus by CLSI M100-S17 method
[2] = system: Staphylococcus epidermidis; test: Antibacterial activity against methicillin-susceptible Staphylococcus epidermidis assessed as susceptible isolates by CLSI M100-S17 method
Streptococcus agalactiae [3] = test: Antibacterial activity against Streptococcus agalactiae by CLSI M100-S17 method
Enterococcus faecium [4] = test: Antibacterial activity against Enterococcus faecium assessed as intermediate isolates by CLSI M100-S17 method
Streptococcus pneumoniae [5] = test: Antibacterial activity against Streptococcus pneumoniae by CLSI M100-S17 method
Enterococcus faecium [6] = test: Antibacterial activity against Enterococcus faecium assessed as susceptible isolates by CLSI M100-S17 method
Enterococcus faecium [7] = test: Antibacterial activity against Enterococcus faecium assessed as resistant isolates by CLSI M100-S17 method
[8] = system: Staphylococcus epidermidis; test: Antibacterial activity against methicillin-resistant Staphylococcus epidermidis by CLSI M100-S17 method
Staphylococcus aureus [9] = test: Antibacterial activity against methicillin-susceptible Staphylococcus aureus assessed as susceptible isolates by CLSI M100-S17 method
Enterococcus faecalis [10] = test: Antibacterial activity against Enterococcus faecalis assessed as intermediate isolates by CLSI M100-S17 method
Enterococcus faecium [11] = test: Antibacterial activity against Enterococcus faecium by CLSI M100-S17 method
[12] = system: Staphylococcus epidermidis; test: Antibacterial activity against methicillin-susceptible Staphylococcus epidermidis by CLSI M100-S17 method
Enterococcus faecalis [13] = test: Antibacterial activity against Enterococcus faecalis assessed as resistant isolates by CLSI M100-S17 method
Staphylococcus aureus [14] = test: Antibacterial activity against methicillin-susceptible Staphylococcus aureus assessed as intermediate isolates by CLSI M100-S17 method
Streptococcus pneumoniae [15] = test: Antibacterial activity against Streptococcus pneumoniae assessed as susceptible isolates by CLSI M100-S17 method
How it was run: (§1)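 CLSI broth microdilution on clinical isolates, using frozen in-house-prepared panels of test and comparator agents. MICs were read after 20 to 24 h incubation at 35°C in ambient air. Susceptible/intermediate categories were assigned by CLSI M100-S17 guidelines.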

Enterococcus faecalis [16] = test: Antibacterial activity against Enterococcus faecalis by CLSI M100-S17 method
Staphylococcus aureus [17] = test: Antibacterial activity against methicillin-resistant Staphylococcus aureus by CLSI M100-S17 method
Streptococcus pyogenes [18] = test: Antibacterial activity against Streptococcus pyogenes assessed as susceptible isolates by CLSI M100-S17 method; how it was run: as §1
[19] = system: Staphylococcus epidermidis; test: Antibacterial activity against methicillin-susceptible Staphylococcus epidermidis assessed as intermediate isolates by CLSI M100-S17 method
Enterococcus faecalis [20] = test: Antibacterial activity against Enterococcus faecalis assessed as susceptible isolates by CLSI M100-S17 method
Streptococcus pyogenes [21] = test: Antibacterial activity against Streptococcus pyogenes by CLSI M100-S17 method
Streptococcus agalactiae [22] = test: Antibacterial activity against Streptococcus agalactiae assessed as susceptible isolates by CLSI M100-S17 method; how it was run: as §1

CC(=O)NC[C@H]1CN(c2ccc(N3CCOCC3)c(F)c2)C(=O)O1 [LINEZOLID]
MIC50 (Staphylococcus aureus [1]): 2 µg/mL (≈ 5.93 µM)
MIC90 (Staphylococcus aureus [1]): 2 µg/mL (≈ 5.93 µM)
Activity [2]: 100%
MIC50 (Streptococcus agalactiae [3]): 1 µg/mL (≈ 2.96 µM)
MIC90 (Streptococcus agalactiae [3]): 1 µg/mL (≈ 2.96 µM)
Activity (Enterococcus faecium [4]): 8.6%
MIC50 (Streptococcus pneumoniae [5]): 0.5 µg/mL (≈ 1.48 µM)
MIC90 (Streptococcus pneumoniae [5]): 1 µg/mL (≈ 2.96 µM)
Activity (Enterococcus faecium [6]): 91.4%
Activity (Enterococcus faecium [7]): 0%
MIC50 [8]: 1 µg/mL (≈ 2.96 µM)
MIC90 [8]: 1 µg/mL (≈ 2.96 µM)
Activity (Staphylococcus aureus [9]): 100%
Activity (Enterococcus faecalis [10]): 1.3%
MIC50 (Enterococcus faecium [11]): 2 µg/mL (≈ 5.93 µM)
MIC90 (Enterococcus faecium [11]): 2 µg/mL (≈ 5.93 µM)
MIC50 [12]: 0.5 µg/mL (≈ 1.48 µM)
MIC90 [12]: 1 µg/mL (≈ 2.96 µM)
Activity (Enterococcus faecalis [13]): 0%
Activity (Staphylococcus aureus [14]): 0%
Activity (Streptococcus pneumoniae [15]): 100%
MIC50 (Enterococcus faecalis [16]): 2 µg/mL (≈ 5.93 µM)
MIC90 (Enterococcus faecalis [16]): 2 µg/mL (≈ 5.93 µM)
MIC50 (Staphylococcus aureus [17]): 2 µg/mL (≈ 5.93 µM)
MIC90 (Staphylococcus aureus [17]): 4 µg/mL (≈ 11.9 µM)
Activity (Streptococcus pyogenes [18]): 100%
Activity [19]: 0%
Activity (Enterococcus faecalis [20]): 98.7%
MIC50 (Streptococcus pyogenes [21]): 1 µg/mL (≈ 2.96 µM)
MIC90 (Streptococcus pyogenes [21]): 1 µg/mL (≈ 2.96 µM)
Activity (Streptococcus agalactiae [22]): 100%

Source: ChEMBL document CHEMBL1649552 (2009)
